Laboratory results as given in ChEMBL document CHEMBL1134680, “Iridals are a novel class of ligands for phorbol ester receptors with modest selectivity for the RasGRP receptor subfamily” (J Med Chem, 2001).
pKi: −log10 of the molar value.

Assays:
[1] = biological target: Protein kinase C alpha type (Homo sapiens, UniProt P17252); assay: Binding affinity for PKC alpha (C1b domain)
In short: (§1)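 Competition of [3H]PDBu (3.0 nM) binding to partially purified PKCα or bacterially expressed MBP/RasGRP3 fusion (human RasGRP3, amylose-bead purified). Buffer: 50 mM Tris-Cl pH 7.4, 2 mg/mL γ-globulins, 0.1 mM Ca2+, 0.1 mg/mL phosphatidylserine. Incubation was 5 min at 37 °C for PKCα and 5 min at 18 °C for RasGRP3. Nonspecific binding was set with 30 μM PDBu. Bound and free were separated by PEG precipitation and counted.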

[2] = biological target: T1, Ras guanyl-releasing protein 3 (Homo sapiens, UniProt Q8IV61); assay: Binding affinity for RasGPR3, guanine nucleotide exchange factor; in short: as §1
T1 sequence (Q8IV61 whole entry): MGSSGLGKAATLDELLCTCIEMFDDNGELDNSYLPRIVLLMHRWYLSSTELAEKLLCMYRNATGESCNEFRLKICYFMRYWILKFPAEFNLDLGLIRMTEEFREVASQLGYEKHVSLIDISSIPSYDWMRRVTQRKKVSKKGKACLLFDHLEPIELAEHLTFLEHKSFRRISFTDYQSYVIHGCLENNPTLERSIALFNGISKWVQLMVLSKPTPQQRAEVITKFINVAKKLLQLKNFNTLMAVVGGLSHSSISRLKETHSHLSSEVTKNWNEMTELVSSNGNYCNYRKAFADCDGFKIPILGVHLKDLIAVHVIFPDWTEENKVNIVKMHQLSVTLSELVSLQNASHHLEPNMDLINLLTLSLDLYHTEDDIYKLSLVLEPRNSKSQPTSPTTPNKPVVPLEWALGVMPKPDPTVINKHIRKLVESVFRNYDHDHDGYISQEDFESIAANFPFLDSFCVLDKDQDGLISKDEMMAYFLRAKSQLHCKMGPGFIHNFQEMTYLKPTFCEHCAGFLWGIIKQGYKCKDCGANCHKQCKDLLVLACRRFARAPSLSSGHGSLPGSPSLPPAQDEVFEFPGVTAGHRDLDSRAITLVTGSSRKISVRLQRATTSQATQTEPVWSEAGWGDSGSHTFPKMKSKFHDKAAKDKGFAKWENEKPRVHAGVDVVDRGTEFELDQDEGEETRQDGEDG

[3] = tested on: Panel NCI-60 (60 carcinoma cell lines); assay: Inhibition of cell growth in NCI panel of 60 human carcinoma lines; format: functional
[4] = biological target: T1, Ras guanyl-releasing protein 3; assay: Binding affinity for RasGRP, guanine nucleotide exchange factor

| Structure (SMILES) | pKi [1] | pKi [2] | Log 1/GI50 [3] | pKi [4] |
| --- | --- | --- | --- | --- |
| C=C(/C=C/C=C(/CCC=C(C)C)COC(C)=O)[C@@H]1CC[C@]2([C@H](CCCO)/C(=C(/C)C=O)CC[C@]2(C)O)[C@@H]1O | 7.08 | 7.38 | 4.4 |  |
| C=C(C)[C@@]12OC3(c4ccccc4)O[C@@H]1[C@@H]1[C@@H]4O[C@]4(CO)[C@@H](O)[C@]4(O)C(=O)C(C)=C[C@H]4[C@@]1(O3)[C@H](C)[C@H]2OC(=O)/C=C/C=C/c1ccccc1 |  |  | 5.8 |  |
| CCCCC(=O)O[C@@H]1[C@@H](C)[C@@]2(O)[C@@H](C=C(CO)C[C@]3(O)C(=O)C(C)=C[C@@H]23)[C@@H]2C(C)(C)[C@]12OC(=O)CCC |  |  | 4 |  |
| CC1=CC[C@H](C)C(C)(C)[C@@H]1/C=C/C(C)=C\CC[C@@]1(CO)[C@H](CCCO)/C(=C(/C)C=O)CC[C@]1(C)O | 7.12 |  | 4.6 | 7.81 |
| C=C(C)[C@]12C[C@@H](C)[C@@]34O[C@](/C=C/C=CCCCCCCCCC)(O[C@@H]1[C@@H]3[C@@H]1O[C@]1(CO)[C@@H](O)[C@]1(O)C(=O)C(C)=C[C@H]14)O2 |  |  | 4.7 |  |
| C=C(C)[C@@]12C[C@@H](COC(=O)c3ccccc3)[C@@]34OC5(O[C@@H]1[C@@H]3[C@@H]1O[C@]1(CO)[C@@H](O)[C@@]1(O)[C@H]4[C@H]([C@H](C)[C@@H]1OC(=O)c1ccccc1)[C@H](C)CCCCCC[C@H]5O)O2 [GNIDIMACRIN] |  |  | 4 |  |
| CC1=C[C@H]2[C@@]3(O)[C@H](C)[C@@H](O)[C@]4(O)[C@H]([C@@H]3C=C(CO)C[C@]2(O)C1=O)C4(C)C [PHORBOL] |  |  | 4.3 |  |
| CC(=O)O[C@@]12C[C@@H](C)[C@@]3(O)[C@@H](C=C(CO)C[C@]4(O)C(=O)C(C)=C[C@@H]34)[C@@H]1C2(C)C [PROSTRATIN] |  |  | 3 |  |
